Assay results from PubChem BioAssay AID504382 (The Scripps Research Institute Molecular Screening Center, 2011).
The whole screen tested about 2,500 compounds, of which about 460 (18%) were called active.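 How the source made its calls: active means mean activation above a cutoff of low control average plus 3 SD from the earlier screen (cut at about 12% in these data); inactive means the rest.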 Only a sample is shown.

Assay: compound fluorescence interference without thin filaments, confirmation, artefact control for cardiac RTF calcium sensitizer project, biochemical (AID 504382)
Conditions: IANBD fluorescence interference counterscreen, buffer, EC20 Ca2+; at 7.2 µM; active compounds read high
How it was run: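 Doses – one dose of 7.2 µM, 0.7% DMSO · Buffer or medium – MOPS/KCl/MgCl2/EGTA/NTA/DTT buffer, pH 7.2 · Probe or stimulus – Ca2+ fixed at EC20, 0.472 mM · Measured by – fluorescence intensity, excitation 480 nm, emission 540 nm · Read-out – fluorescence interference versus control range · Timing – 15 min compound exposure at 25 °C · Replication – triplicate wells per compound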

Row | Compound | fluorescence artifact activation
1 | CN1CCN(c2ccc(/C=C3\C(=O)NC(=S)N(c4cccc(Br)c4)C3=O)o2)CC1 | -0.01% (inactive)
2 | CCCCN1C(=O)NC(=O)C2(Cc3ccccc3N3CCOCC32)C1=O (stereo unspecified) | -0.11% (inactive)
3 | CCN(CC)C(=O)c1ccc(NC(=O)COc2ccc([N+](=O)[O-])cc2Cl)cc1 | 0.19% (inactive)
4 | COCCOC(=O)c1c(N)n(Cc2ccco2)c2nc3ccccc3nc12 | -0.01% (inactive)
5 | CN1Cc2c(c(C#N)c(N)n(C)c2=S)CC1(C)C | -0.06% (inactive)
6 | C/C(=N\N1CCCCC1c1cccnc1)c1c(O)n(C2CCCCC2)c(=S)[nH]c1=O (stereo unspecified) | 13.8% (active)
7 | C#C[C@]1(O)CC[C@H]2[C@@H]3CCC4=Cc5nc6nc7ccccc7n6cc5C[C@]4(C)[C@H]3CC[C@@]21C | 0.16% (inactive)
8 | O=[N+]([O-])c1ccc(N2CCCCCC2)c2nonc12 | 6.24% (inactive)
9 | CN1CCc2cc3c(c4c2C1Cc1ccccc1-4)OCO3 (stereo unspecified) | 0.18% (inactive)
10 | C=CCN1C(=O)/C(=C\c2ccc(N3CCOCC3)o2)C(=O)NC1=S | 0.23% (inactive)
11 | O=C1NC(=O)N(c2ccc3c(c2)OCO3)C(=O)/C1=C\c1ccc(N2CCCCC2)o1 | 0.37% (inactive)
12 | O=[N+]([O-])c1ccc(N2CCCC2)c2ncccc12 | 9.73% (inactive)
13 | COc1cccc2c1C(=O)c1c(O)c3c(c(O)c1C2=O)CC(O)(C(C)=NO)CC3OC1CC(N)C(O)C(C)O1 (stereo unspecified) | 0.43% (inactive)
14 | O=c1[nH]c(=O)n(-c2ccccc2)c(O)c1/C=C/C=Nc1ccccc1 | 0.01% (inactive)
15 | CCCCn1c(O)c(C(=O)/C=C/c2c[nH]c3ccccc23)c(=O)[nH]c1=O | 3% (inactive)
16 | COc1ccc2c3c([nH]c2c1)C(C)=NCC3 | 0.04% (inactive)
17 | Nc1c(C(=O)NCC2CCCO2)c2nc3ccccc3nc2n1Cc1ccco1 (stereo unspecified) | 732% (active)
18 | CCCc1cc(=O)oc2cc(OCC(=O)N3C[C@H]4C[C@@H](C3)c3cccc(=O)n3C4)ccc12 | 36.4% (active)
19 | O=C(O)C1=CC2c3ccccc3C1c1ccccc12 | 0.01% (inactive)
20 | CCCCCCC(=O)N/N=C/c1c(O)n(CCc2ccccc2)c(=O)[nH]c1=O | 0.04% (inactive)
21 | CCOC(=O)c1ccccc1C(=O)OCC | 1510% (active)
22 | CN(C)P(=O)(CCl)Nc1ccccc1 (stereo unspecified) | 10% (inactive)
23 | O=C1NC(=S)SC1=Cc1ccc(N(CCCl)CCCl)cc1 | -0.09% (inactive)

Row | Compound | fluorescence artifact activation
24 | COc1ccc(-n2c(O)c(/C=C/C=Nc3ccccc3)c(=O)[nH]c2=O)cc1 | -0.12% (inactive)
25 | CCOP(=O)(Cc1cc(C#N)oc1C)OCC | 0.13% (inactive)
26 | Cc1cccc(N2C(=O)/C(=C/c3ccc(N4CCN(C)CC4)o3)C(=O)NC2=S)c1C | 0.2% (inactive)
27 | N#CC(C#N)=Cc1ccc(-c2ccccc2F)o1 | 6.89% (inactive)
28 | FC(F)(F)c1ccc2c(c1)nnn2C1CCN(Cc2nnnn2Cc2ccccc2)CC1 | 0.25% (inactive)
29 | CCN(CC)c1ccc(/C=C2\C(=O)NC(=S)N(c3ccc(OC)cc3OC)C2=O)o1 | 0.1% (inactive)
30 | CCN(CC)c1ccc(/C=C/[N+](=O)[O-])cc1 | 3.43% (inactive)
31 | Cc1cccc(-n2c(O)c(/C=C/C=Nc3ccccc3)c(=O)[nH]c2=O)c1 | 59.9% (active)
32 | O=c1[nH]c(=S)n(-c2ccc(Br)cc2)c(O)c1C=Nc1ccc(N2CCOCC2)cc1 | 0.07% (inactive)
33 | Cc1cc(Cl)nc(N)n1 | 14.3% (active)
34 | Cc1ccccc1N1C(=O)NC(=O)/C(=C/c2ccc(N3CCOCC3)o2)C1=O | 14.1% (active)
35 | CN1C(=O)C(=Cc2ccc(N3CCOCC3)o2)C(=O)N(C)C1=S | 0.02% (inactive)
36 | O=C1NC(=O)N(Cc2ccccc2)C(=O)/C1=C\N1CCCc2ccccc21 | 2.74% (inactive)
37 | Cc1cc(C)c(Cn2c(C(=O)O)c(C=O)c3ccccc32)c(C)c1 | 0.05% (inactive)
38 | C=CCn1c(O)c(C=NC2CCN(Cc3ccccc3)CC2)c(=O)[nH]c1=O | -0.06% (inactive)
39 | COc1ccc(OC)c(-n2c(O)c(C=NCCN3CCNCC3)c(=O)[nH]c2=S)c1 | 3.37% (inactive)
40 | CC1=C[C@@H]2c3cccc4[nH]cc(c34)C[C@H]2N(C)C1 | 14.5% (active)
41 | O=c1cc(C(F)(F)F)c2cc3c4c(c2o1)CCCN4CCC3 | 19.7% (active)
42 | O=C1NC(=O)C(=Cc2cn(CCOc3ccc4c(c3)OCO4)c3ccccc23)C(=O)N1 | 1.05% (inactive)
43 | CCN1C(=O)C(=Cc2ccc(N3CCOCC3)o2)C(=O)N(CC)C1=S | 0.14% (inactive)
44 | Cc1ccccc1N1C(=O)NC(=O)/C(=C\c2cc(Br)c(N3CCOCC3)o2)C1=O | -0.03% (inactive)
45 | Cn1c(O)c(/C=C/C=Nc2ccccc2)c(=O)n(C)c1=S | 5.68% (inactive)
46 | CCCc1cc(=O)oc2cc(OCC(=O)N3CCC(C(=O)O)(c4ccccc4)CC3)ccc12 | 0.1% (inactive)

Row | Compound | fluorescence artifact activation
47 | Cn1cc(C=C(C#N)C#N)c2ccccc21 | 20% (active)
48 | Cn1c(O)c(/C=C/C=Nc2ccccc2)c(=O)n(C)c1=O | -0.08% (inactive)
49 | COC(=O)C1=C(c2ccc(F)cc2OCc2ccccc2)C[C@@H]2CC[C@H]1N2C(=O)NCc1ccc(OC)c(OC)c1 | 57% (active)
50 | COc1ccc(N2C(=O)/C(=C/c3ccc(N(C)C)o3)C(=O)NC2=S)cc1 | 92% (active)
51 | CN1C(=O)/C(=C\c2ccc(N3CCCCC3)o2)C(=O)NC1=S | 0.13% (inactive)
52 | O=C1NC(=O)C(=Cc2ccc(N3CCOCC3)o2)C(=O)N1 | -0.04% (inactive)
53 | CC(C)n1c(=O)c(C=Nc2cccc([N+](=O)[O-])c2)c(O)n(CCc2ccccc2)c1=O | 1.6% (inactive)
54 | CCN1C[C@]2(CO)CC[C@H](OC)[C@@]34C5C[C@H]6[C@H](OC)C5[C@](O)(C[C@H]6OC)[C@@H](C(OC)C23)[C@@H]14 (stereo partly specified) | 2.26% (inactive)
55 | CN1C(=O)C(=Cc2sc(=O)n(-c3ccccc3)c2N2CCCCC2)C(=O)N(C)C1=O | -0.07% (inactive)
56 | COc1ccccc1N1C(=O)NC(=O)/C(=C/c2ccc3c4c(cccc24)CC3)C1=O | 0.07% (inactive)
57 | C[C@]12CCC(=O)C=C1CC[C@@H]1[C@@H]2CC[C@]2(C)C(=O)CC[C@@H]12 | 0.01% (inactive)
58 | Cc1ccc(-n2c(O)c(C=NCC3CCCO3)c(=O)[nH]c2=O)c(C)c1 (stereo unspecified) | 0.07% (inactive)
59 | CCOCCCNC(=O)C1c2cc(OC)c(OC)cc2C(=O)N2CCCCC12 (stereo unspecified) | 0.42% (inactive)
60 | Cc1cc(N2CCCC2)ccc1C=C(C#N)C#N | 17.8% (active)
61 | C=Cn1ccnc1P(=S)(c1nccn1C=C)c1nccn1C=C | 6.72% (inactive)
62 | OC12CCCCC1C(c1ccccc1)NCC2 (stereo unspecified) | 0.14% (inactive)
63 | CN1CCN(Cc2cn(C)c3ccccc23)CC1CCO (stereo unspecified) | 10.6% (inactive)
64 | COc1ccc(N2C(=O)NC(=O)/C(=C\c3cn(C)c4ccccc34)C2=O)cc1 | -0.05% (inactive)
65 | O=C(CN1CCN(c2ccccc2F)CC1)Nc1cccnc1Cl | 6.53% (inactive)
66 | COC(=O)C1=C(c2cccc(OC)c2OC)C[C@@H]2CC[C@H]1N2C(=O)NCCCOC(C)C | 0.79% (inactive)
67 | CCOC(=O)c1cc(CC)sc1/N=C/c1c(O)[nH]c(=S)[nH]c1=O | 1.47% (inactive)
68 | Cc1ccc(C)c(Cn2c(C(=O)O)c(C=O)c3ccccc32)c1 | 0.2% (inactive)
69 | CC(C)c1ccc(N2C(=O)NC(=O)/C(=C/C=C/c3ccco3)C2=O)cc1 | -0.06% (inactive)

Row | Compound | fluorescence artifact activation
70 | COC(=O)C1=C(c2cccc(OC)c2OC)C[C@@H]2CC[C@H]1N2C(=O)NCc1ccco1 | 1.08% (inactive)
71 | CCN(CC)CCCOC(=O)C(OC(C)C)(c1ccccc1)c1ccccc1 | 17.1% (active)
72 | COC(=O)[C@H]1C[C@@H]1[C@H](NP(=O)(c1ccccc1)c1ccccc1)c1ccccc1 | 0.01% (inactive)
73 | CCn1c(O)c(C=Nc2ccc(N3CCOCC3)cc2)c(=O)n(CC)c1=S | 23.9% (active)
74 | CCC1(C)OC(c2ccccc2)=C/C(=C/C=C2C(=O)NC(=O)NC2=O)O1 (stereo unspecified) | 4.44% (inactive)
75 | O=c1[nH]c(O)c(C=Nc2ccccc2Oc2ccccc2)c(=O)[nH]1 | 0.37% (inactive)
76 | Cc1cc2c(C(F)(F)F)cc(=O)oc2c2c1NCCC2 | 26.6% (active)
77 | Nc1c2c(nc3ccccc13)CCN(Cc1ccccc1)C2 | 26.4% (active)
78 | COCCNC(=O)c1c(N)n(Cc2ccco2)c2nc3ccccc3nc12 | 1.48% (inactive)
79 | COc1ccc(CC(=O)N2CCN(C)CC2)cc1OC | 0.89% (inactive)
80 | C=CCN1C(=O)/C(=C/c2ccc(N3CCOCC3)o2)C(=O)NC1=S | 5.89% (inactive)
81 | COC(=O)C1=C(c2cccc(C#N)c2)C[C@@H]2CC[C@H]1N2C(=O)N1CCOCC1 | 1.36% (inactive)
82 | CN1C[C@H](CO)C=C2c3cccc4[nH]cc(c34)C[C@H]21 | 0.35% (inactive)
83 | CCN(CC)c1ccc(/C=C2\C(=O)NC(=S)N(C)C2=O)o1 | 7.26% (inactive)
84 | CN1C(=O)/C(=C/c2ccc(N3CCCCCC3)o2)C(=O)NC1=S | 1.84% (inactive)
85 | Cc1cc(N(CCCl)CCCl)ccc1C=Cc1ccncn1 | 3.44% (inactive)
86 | CCOCCCn1c(N)c(C(=O)Nc2sc3c(c2C(=O)OC)CCCC3)c2nc3ccccc3nc21 | 2.92% (inactive)
87 | COc1cc(/C=C2/C(=O)NC(=O)N(c3ccc(C)cc3)C2=O)cc(OC)c1OC | 0.06% (inactive)
88 | CCN(CC)c1ccc(N=Cc2c(O)n(Cc3ccco3)c(=O)[nH]c2=O)cc1 | 0.1% (inactive)
89 | Cc1cc(Cl)ccc1C(=O)C1CCCN(C2CCSCC2)C1 (stereo unspecified) | 0% (inactive)
90 | CCOc1ccc(N2C(=O)NC(=O)/C(=C\c3ccc(N4CCCCC4)o3)C2=O)cc1 | 51.4% (active)
91 | O=Cc1c(C(=O)O)n(Cc2ccc(Cl)cc2)c2ccccc12 | 0.14% (inactive)
